From ChEMBL document CHEMBL2169766 (J Med Chem, 2012)

Assays:
[1] = target: T1, 5-hydroxytryptamine receptor 3A (Homo sapiens, UniProt P46098); test: Displacement of [3H]granisetron from 5HT3A receptor expressed in HEK293 cells after 24 hrs by scintillation counting in presence of quipazine; type: cell-based
T1 sequence (P46098 whole entry): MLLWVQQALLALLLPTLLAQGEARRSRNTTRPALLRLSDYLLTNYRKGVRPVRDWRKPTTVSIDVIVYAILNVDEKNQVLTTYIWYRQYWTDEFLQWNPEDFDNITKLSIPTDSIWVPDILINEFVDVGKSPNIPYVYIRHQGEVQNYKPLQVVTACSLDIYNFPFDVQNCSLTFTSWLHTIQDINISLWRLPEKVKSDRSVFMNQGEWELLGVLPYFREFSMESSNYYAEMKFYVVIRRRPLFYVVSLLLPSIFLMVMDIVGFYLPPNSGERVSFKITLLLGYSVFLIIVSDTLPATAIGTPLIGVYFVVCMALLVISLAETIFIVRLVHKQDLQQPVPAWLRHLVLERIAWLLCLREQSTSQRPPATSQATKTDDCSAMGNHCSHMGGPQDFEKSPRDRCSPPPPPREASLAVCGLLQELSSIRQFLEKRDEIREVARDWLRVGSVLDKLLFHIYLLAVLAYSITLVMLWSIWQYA
Method in brief: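 Nonspecific binding defined with 1 mM quipazine. At least 24 h at 4 °C, GF/B filtration (0.3% PEI presoaked), scintillation counting. Hill-equation fit; Ki from IC50 via Cheng-Prusoff. At least three separate transfection plates.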

[2] = target: Neuronal acetylcholine receptor; alpha4/beta2 (Homo sapiens) (UniProt P17787+P43681); test: Displacement of [3H]cytisine from recombinant human nACH alpha4beta2 receptor expressed in SH-SY5Y cells at 0.1 uM after 120 mins; type: cell-based
Method in brief: (§1)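 Single-point radioligand competition binding at an external contract lab. Reported as percent inhibition of control specific binding: 100 − (measured specific binding / control specific binding) × 100.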

[3] = target: T2, 5-hydroxytryptamine receptor 1A (Homo sapiens) (UniProt P08908); test: Displacement of [3H]8-OH-DPAT from recombinant human 5HT1A receptor expressed in HEK-293 cells at 0.1 uM after 60 mins; type: cell-based; conditions: HEK293; method in brief: as §1
T2 sequence (whole entry): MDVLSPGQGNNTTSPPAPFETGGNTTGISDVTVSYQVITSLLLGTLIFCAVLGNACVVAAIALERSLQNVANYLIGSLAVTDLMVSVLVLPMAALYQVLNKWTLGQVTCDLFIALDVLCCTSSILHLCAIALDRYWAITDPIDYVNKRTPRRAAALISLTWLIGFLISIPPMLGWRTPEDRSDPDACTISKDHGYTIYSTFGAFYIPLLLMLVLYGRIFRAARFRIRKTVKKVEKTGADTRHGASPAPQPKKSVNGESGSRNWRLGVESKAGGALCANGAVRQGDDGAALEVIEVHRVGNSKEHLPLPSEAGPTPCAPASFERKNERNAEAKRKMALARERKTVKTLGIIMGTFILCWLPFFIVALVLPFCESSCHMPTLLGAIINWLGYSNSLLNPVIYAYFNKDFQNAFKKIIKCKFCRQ

[4] = target: T3, 5-hydroxytryptamine receptor 2C (Homo sapiens) (UniProt P28335); test: Displacement of [125I] +/- DOI from recombinant human 5HT2C receptor expressed in HEK-293 cells at 0.1 uM after 60 mins; type: cell-based; conditions: HEK293; method in brief: as §1
T3 sequence (whole entry): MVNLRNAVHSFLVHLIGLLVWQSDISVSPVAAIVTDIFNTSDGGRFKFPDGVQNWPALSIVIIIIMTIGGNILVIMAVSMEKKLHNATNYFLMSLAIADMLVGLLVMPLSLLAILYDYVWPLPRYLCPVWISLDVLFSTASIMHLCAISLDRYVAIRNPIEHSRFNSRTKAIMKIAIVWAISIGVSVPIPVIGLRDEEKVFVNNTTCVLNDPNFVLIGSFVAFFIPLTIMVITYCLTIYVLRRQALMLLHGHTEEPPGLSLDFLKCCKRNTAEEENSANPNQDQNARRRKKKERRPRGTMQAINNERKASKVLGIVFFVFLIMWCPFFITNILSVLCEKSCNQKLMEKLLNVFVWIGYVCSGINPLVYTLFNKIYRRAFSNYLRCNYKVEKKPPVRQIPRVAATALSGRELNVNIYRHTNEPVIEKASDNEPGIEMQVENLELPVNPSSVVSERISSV

HEK293 [5] = test: Selectivity ratio for recombinant human 5HT7 receptor expressed in CHO cells to 5HT3A receptor expressed in HEK293 cells; type: cell-based
HEK293 [6] = test: Selectivity ratio for glycine receptor in rat spinal cord to 5HT3A receptor expressed in HEK293 cells; type: cell-based
[7] = target: Neuronal acetylcholine receptor subunit alpha-7 (Homo sapiens) (UniProt P36544); test: Displacement of [3H]epibatidine from recombinant human nACH alpha7 receptor expressed in HEK-293 cells at 0.1 uM after 120 mins; type: cell-based; conditions: HEK293
[8] = target: 5-hydroxytryptamine receptor 2A (Homo sapiens) (UniProt P28223); test: Displacement of [125I] +/- DOI from recombinant human 5HT2A receptor expressed in HEK-293 cells at 0.1 uM after 60 mins; type: cell-based; conditions: HEK293; method in brief: as §1
[9] = target: GABA-A receptor; alpha-1/beta-2/gamma-2 (Homo sapiens) (UniProt P14867+P47870+P18507); test: Displacement of [3H]muscimol from recombinant human GABAA alpha1beta2gamma2 receptor expressed in CHO cells at 0.1 uM after 120 mins; type: cell-based; method in brief: as §1
[10] = target: 5-hydroxytryptamine receptor 7 (Homo sapiens) (UniProt P34969); test: Displacement of [3H]LSD from recombinant human 5HT7 receptor expressed in CHO cells at 0.1 uM after 120 mins; type: cell-based; method in brief: as §1
HEK293 [11] = test: Selectivity ratio for recombinant human GABAA alpha1beta2gamma2 receptor expressed in CHO cells to 5HT3A receptor expressed in HEK293 cells; type: cell-based
HEK293 [12] = test: Selectivity ratio for recombinant human 5HT6 receptor expressed in CHO cells to 5HT3A receptor expressed in HEK293 cells; type: cell-based
[13] = target: 5-hydroxytryptamine receptor 6 (Homo sapiens) (UniProt P50406); test: Displacement of [3H]LSD from recombinant human 5HT6 receptor expressed in CHO cells at 0.1 uM after 120 mins; type: cell-based; method in brief: as §1
HEK293 [14] = test: Selectivity ratio for recombinant human nACH alpha7 receptor expressed in HEK-293 cells to 5HT3A receptor expressed in HEK293 cells; type: cell-based
HEK293 [15] = test: Selectivity ratio for recombinant human 5HT2A receptor expressed in HEK-293 cells to 5HT3A receptor expressed in HEK293 cells; type: cell-based
HEK293 [16] = test: Selectivity ratio for recombinant rat 5HT1D receptor expressed in CHO cells to 5HT3A receptor expressed in HEK293 cells; type: cell-based
HEK293 [17] = test: Selectivity ratio for recombinant human nACH alpha4beta2 receptor expressed in SH-SY5Y cells to 5HT3A receptor expressed in HEK293 cells; type: cell-based
HEK293 [18] = test: Selectivity ratio for recombinant human 5HT4E receptor expressed in CHO cells to 5HT3A receptor expressed in HEK293 cells; type: cell-based
Rattus norvegicus = species on record: Rattus norvegicus; test: Displacement of [3H]strychnine from glycine receptor in rat spinal cord at 0.1 uM after 15 mins; method in brief: as §1
[19] = target: 5-hydroxytryptamine receptor 1D (Rattus norvegicus) (UniProt P28565); test: Displacement of [3H]serotonin from recombinant rat 5HT1D receptor expressed in CHO cells at 0.1 uM after 60 mins; type: cell-based; method in brief: as §1
[20] = target: 5-hydroxytryptamine receptor 4 (Homo sapiens) (UniProt Q13639); test: Displacement of [3H]GR113808 from recombinant human 5HT4E receptor expressed in CHO cells at 0.1 uM after 60 mins; type: cell-based; method in brief: as §1
HEK293 [21] = test: Selectivity ratio for recombinant human 5HT2C receptor expressed in HEK-293 to 5HT3A receptor expressed in HEK293 cells; type: cell-based
[22] = target: 5-hydroxytryptamine receptor 1B (Rattus norvegicus) (UniProt P28564); test: Displacement of [125I] CYP from 5HT1B receptor in rat cerebral cortex at 0.1 uM after 120 mins; type: tissue-based; method in brief: as §1
HEK293 [23] = test: Selectivity ratio for recombinant human 5HT2C receptor expressed in HEK-293 cells to 5HT3A receptor expressed in HEK293 cells; type: cell-based
HEK293 [24] = test: Selectivity ratio for recombinant human 5HT1A receptor expressed in HEK-293 to 5HT3A receptor expressed in HEK293 cells; type: cell-based
HEK293 [25] = test: Selectivity ratio for 5HT1B receptor in rat cerebral cortex to 5HT3A receptor expressed in HEK293 cells; type: cell-based
[26] = target: 5-hydroxytryptamine receptor 2B (Homo sapiens) (UniProt P41595); test: Displacement of [125I] +/- DOI from recombinant human 5HT2B receptor expressed in CHO cells at 0.1 uM after 60 mins; type: cell-based; method in brief: as §1
Chain of 5-hydroxytryptamine receptor 2B (Homo sapiens) (P41595 whole entry): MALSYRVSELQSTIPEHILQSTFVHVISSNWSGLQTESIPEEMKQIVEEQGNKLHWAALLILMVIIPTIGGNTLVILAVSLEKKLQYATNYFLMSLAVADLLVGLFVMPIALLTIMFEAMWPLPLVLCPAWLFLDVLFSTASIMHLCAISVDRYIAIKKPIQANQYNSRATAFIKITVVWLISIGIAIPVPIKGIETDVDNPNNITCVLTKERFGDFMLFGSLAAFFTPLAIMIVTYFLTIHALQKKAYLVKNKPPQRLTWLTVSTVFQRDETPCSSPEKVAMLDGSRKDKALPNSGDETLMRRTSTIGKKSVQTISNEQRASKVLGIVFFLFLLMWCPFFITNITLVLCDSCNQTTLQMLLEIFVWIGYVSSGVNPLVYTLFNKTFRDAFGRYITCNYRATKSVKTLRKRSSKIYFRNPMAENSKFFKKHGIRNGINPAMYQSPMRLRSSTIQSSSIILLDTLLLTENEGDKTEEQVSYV

Chain of 5-hydroxytryptamine receptor 1D (Rattus norvegicus) (P28565 whole entry): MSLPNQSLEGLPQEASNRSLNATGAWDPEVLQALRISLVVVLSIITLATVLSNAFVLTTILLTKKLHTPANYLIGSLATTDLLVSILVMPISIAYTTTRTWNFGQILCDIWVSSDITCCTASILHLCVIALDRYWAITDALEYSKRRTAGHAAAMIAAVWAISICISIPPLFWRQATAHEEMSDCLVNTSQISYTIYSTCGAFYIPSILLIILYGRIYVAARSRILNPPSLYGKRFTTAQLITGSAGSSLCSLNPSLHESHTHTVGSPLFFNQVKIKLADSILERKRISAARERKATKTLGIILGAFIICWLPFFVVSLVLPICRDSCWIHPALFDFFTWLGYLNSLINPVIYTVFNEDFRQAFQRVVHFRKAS
Chain of 5-hydroxytryptamine receptor 1B (Rattus norvegicus) (P28564 whole entry): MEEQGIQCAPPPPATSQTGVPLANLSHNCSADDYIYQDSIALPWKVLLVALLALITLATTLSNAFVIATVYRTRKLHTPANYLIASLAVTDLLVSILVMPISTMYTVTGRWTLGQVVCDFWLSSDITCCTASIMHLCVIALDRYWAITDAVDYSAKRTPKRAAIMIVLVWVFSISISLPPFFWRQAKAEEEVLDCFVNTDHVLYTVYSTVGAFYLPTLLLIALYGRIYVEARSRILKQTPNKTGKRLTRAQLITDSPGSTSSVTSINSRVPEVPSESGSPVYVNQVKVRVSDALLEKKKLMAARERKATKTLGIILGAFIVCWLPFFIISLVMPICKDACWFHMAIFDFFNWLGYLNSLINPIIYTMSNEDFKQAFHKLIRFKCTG
Chain of Neuronal acetylcholine receptor subunit alpha-7 (Homo sapiens) (P36544 whole entry): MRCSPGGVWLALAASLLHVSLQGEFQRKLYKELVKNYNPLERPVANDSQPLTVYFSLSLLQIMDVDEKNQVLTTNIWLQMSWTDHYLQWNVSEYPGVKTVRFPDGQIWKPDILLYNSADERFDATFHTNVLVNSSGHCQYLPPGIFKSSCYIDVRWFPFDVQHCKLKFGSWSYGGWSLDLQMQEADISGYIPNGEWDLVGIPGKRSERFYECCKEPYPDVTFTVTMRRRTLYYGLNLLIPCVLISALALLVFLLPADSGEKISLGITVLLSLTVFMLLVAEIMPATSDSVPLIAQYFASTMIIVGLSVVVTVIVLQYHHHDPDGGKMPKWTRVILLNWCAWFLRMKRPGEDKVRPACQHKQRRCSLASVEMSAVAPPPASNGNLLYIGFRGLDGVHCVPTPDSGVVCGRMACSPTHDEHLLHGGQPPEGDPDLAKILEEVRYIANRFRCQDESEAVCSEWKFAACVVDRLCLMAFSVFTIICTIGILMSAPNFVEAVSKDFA
Chain of 5-hydroxytryptamine receptor 6 (Homo sapiens) (P50406 whole entry): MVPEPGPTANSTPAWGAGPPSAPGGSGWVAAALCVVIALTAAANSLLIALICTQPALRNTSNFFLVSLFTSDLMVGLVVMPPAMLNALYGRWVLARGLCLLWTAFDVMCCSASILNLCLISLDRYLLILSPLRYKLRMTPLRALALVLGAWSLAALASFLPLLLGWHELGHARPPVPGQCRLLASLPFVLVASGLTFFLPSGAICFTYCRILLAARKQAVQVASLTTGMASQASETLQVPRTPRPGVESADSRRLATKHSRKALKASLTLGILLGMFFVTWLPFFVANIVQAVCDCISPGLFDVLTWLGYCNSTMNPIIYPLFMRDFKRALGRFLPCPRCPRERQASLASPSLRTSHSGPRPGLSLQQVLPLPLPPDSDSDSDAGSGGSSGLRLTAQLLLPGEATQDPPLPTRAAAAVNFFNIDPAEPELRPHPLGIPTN
Chain of 5-hydroxytryptamine receptor 7 (Homo sapiens) (P34969 whole entry): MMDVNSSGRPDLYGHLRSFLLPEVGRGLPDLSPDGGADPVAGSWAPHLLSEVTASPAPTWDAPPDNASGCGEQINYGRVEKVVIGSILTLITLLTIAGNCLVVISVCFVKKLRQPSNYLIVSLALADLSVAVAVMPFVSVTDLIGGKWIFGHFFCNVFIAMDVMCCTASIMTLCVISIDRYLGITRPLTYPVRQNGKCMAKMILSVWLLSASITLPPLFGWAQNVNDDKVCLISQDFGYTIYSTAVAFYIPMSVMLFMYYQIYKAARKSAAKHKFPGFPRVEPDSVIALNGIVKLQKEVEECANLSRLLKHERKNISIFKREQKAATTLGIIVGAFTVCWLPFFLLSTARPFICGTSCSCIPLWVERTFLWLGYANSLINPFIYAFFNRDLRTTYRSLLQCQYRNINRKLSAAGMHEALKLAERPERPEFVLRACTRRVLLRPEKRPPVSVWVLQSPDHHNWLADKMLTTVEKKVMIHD
Chain of 5-hydroxytryptamine receptor 2A (Homo sapiens) (P28223 whole entry): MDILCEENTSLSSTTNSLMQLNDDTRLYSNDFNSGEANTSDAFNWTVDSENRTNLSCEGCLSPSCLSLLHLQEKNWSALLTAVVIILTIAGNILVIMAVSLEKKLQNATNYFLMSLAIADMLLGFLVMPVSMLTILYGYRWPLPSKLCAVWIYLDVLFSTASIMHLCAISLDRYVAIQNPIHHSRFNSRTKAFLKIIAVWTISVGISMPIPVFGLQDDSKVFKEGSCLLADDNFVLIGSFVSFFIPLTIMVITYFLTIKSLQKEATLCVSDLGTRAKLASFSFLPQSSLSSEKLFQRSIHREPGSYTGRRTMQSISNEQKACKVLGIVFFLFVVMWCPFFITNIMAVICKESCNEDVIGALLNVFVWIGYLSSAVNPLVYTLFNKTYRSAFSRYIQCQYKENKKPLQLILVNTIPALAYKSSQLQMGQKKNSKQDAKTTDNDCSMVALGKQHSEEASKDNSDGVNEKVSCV
Chain of 5-hydroxytryptamine receptor 4 (Homo sapiens) (Q13639 whole entry): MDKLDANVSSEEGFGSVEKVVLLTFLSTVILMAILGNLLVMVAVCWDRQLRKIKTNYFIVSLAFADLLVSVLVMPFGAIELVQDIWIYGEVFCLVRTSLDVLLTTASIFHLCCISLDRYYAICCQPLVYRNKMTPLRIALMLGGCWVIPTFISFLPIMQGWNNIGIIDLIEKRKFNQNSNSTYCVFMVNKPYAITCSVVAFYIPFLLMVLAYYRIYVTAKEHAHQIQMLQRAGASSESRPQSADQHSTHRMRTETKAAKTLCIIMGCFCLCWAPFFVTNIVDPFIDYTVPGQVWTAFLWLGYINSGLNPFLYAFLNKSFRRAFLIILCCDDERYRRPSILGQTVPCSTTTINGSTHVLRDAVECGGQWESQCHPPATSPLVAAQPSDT

CN1CCN(c2nc(NCCO)c3cc(Cl)ccc3n2)CC1
Ki [1]: 14.8 nM

CN1CCN(c2nc(O)c3cc(Cl)ccc3n2)CC1
Ki [1]: 575 nM

CN1CCN(c2ccc3cccc(N)c3n2)CC1
Ki [1]: 331 nM

CN1CCN(c2ncc3ccccc3n2)CC1
Ki [1]: 1.35 nM

CN1CCN(c2nc(NCCc3ccccc3)c3cc(Cl)ccc3n2)CC1
Ki [1]: 79.4 nM

CC(C)Nc1nc(N2CCN(C)CC2)nc2ccc(Cl)cc12
Ki [1]: 166 nM

CN1CCN(c2cnc3ccccc3c2)CC1
Ki [1]: 407 nM

CN1CCN(c2nc(N)c3ccccc3n2)CC1
inhibition [2]: < 15% | inhibition [3]: < 15% | inhibition [4]: < 15% | Selectivity ratio (HEK293 [5]): 1000 | Selectivity ratio (HEK293 [6]): 1000 | inhibition [7]: 31% | inhibition [8]: < 15% | inhibition [9]: < 15% | inhibition [10]: < 15% | Ki [1]: 0.0513 nM | Selectivity ratio (HEK293 [11]): 1000 | Selectivity ratio (HEK293 [12]): 1000 | inhibition [13]: < 15% | Selectivity ratio (HEK293 [14]): 1000 | Selectivity ratio (HEK293 [15]): 1000 | Selectivity ratio (HEK293 [16]): 1000 | Selectivity ratio (HEK293 [17]): 1000 | Selectivity ratio (HEK293 [18]): 1000 | inhibition (Rattus norvegicus): < 15% | inhibition [19]: < 15% | inhibition [20]: < 15% | Selectivity ratio (HEK293 [21]): 1000 | inhibition [22]: < 15% | Selectivity ratio (HEK293 [23]): 1000 | Selectivity ratio (HEK293 [24]): 1000 | Selectivity ratio (HEK293 [25]): 1000 | inhibition [26]: 43%

CN1CCN(c2nc3ccccc3c(=O)[nH]2)CC1
Ki [1]: 46.8 nM

CN1CCN(c2ccc3ccccc3c2)CC1
Ki [1]: 537 nM

CNc1nc(N2CCN(C)CC2)cc2ccccc12
Ki [1]: 5.89 nM

CN1CCN(c2nc(NCc3ccc(N)cc3)c3cc(Cl)ccc3n2)CC1
Ki [1]: 2.69 nM

CNc1nc(N2CC[C@H](N)C2)nc2ccc(Cl)cc12
Ki [1]: 2340 nM

CNc1nc(N2CC(N(C)C)C2)nc2ccc(Cl)cc12
Ki [1]: 468 nM

CNc1nc(N2CCCN(C)CC2)nc2ccc(Cl)cc12
Ki [1]: 18.2 nM

CN1CCN(c2ncc3cc(Cl)ccc3n2)CC1
Ki [1]: 7.41 nM

CN1CCN(c2cc(N)c3ccccc3n2)CC1
Ki [1]: 1.45 nM

CN1CCN(c2ccc3c(N)cccc3n2)CC1
Ki [1]: 204 nM

CN1CCN(c2nc(NCc3ccoc3)c3cc(Cl)ccc3n2)CC1
Ki [1]: 2.82 nM

CNc1nc(NCCC2CCN(C)C2)nc2ccc(Cl)cc12 (stereo not drawn)
Ki [1]: 11700 nM

CNc1nc(N2CCN(C)CC2)nc2ccc(Cl)cc12
Ki [1]: 1.12 nM

CN1CCN(c2nc(N(C)C)c3cc(Cl)ccc3n2)CC1
Ki [1]: 6.61 nM

CN1CCN(c2nc(NCc3ccccc3)c3cc(Cl)ccc3n2)CC1
Ki [1]: 13.8 nM

CN1CCN(c2nc(NCC3CCCCC3)c3cc(Cl)ccc3n2)CC1
Ki [1]: 16600 nM

CN1CCN(c2ccc3ccccc3n2)CC1
Ki [1]: 0.457 nM

CN1CCN(c2cnc3ccccc3n2)CC1
Ki [1]: 4.68 nM

CNc1cc(N2CCN(C)CC2)nc2ccccc12
Ki [1]: 13.5 nM

CN1CCN(c2cc3ccccc3c(N)n2)CC1
Ki [1]: 219 nM

CN1CCN(c2nc(N)c3cc(Cl)ccc3n2)CC1
Ki [1]: 12 nM

CN1CCN(c2cc3ccccc3cn2)CC1
Ki [1]: 1.62 nM

CNc1nc(N2CCN(C)CC2)nc2ccccc12
Ki [1]: 2.95 nM

CNc1nc(N2CC3CCCNC3C2)nc2ccc(Cl)cc12 (stereo not drawn)
Ki [1]: 3550 nM
